HKDC1 act – HKDC1 hexokinase activators, primary screen, biochemical, fluorescence, uHTS. Q2TB90. recombinant HKDC1, G6PDH/diaphorase resazurin fluorescence; active compounds read low. activity change, negative = activation, % at 20 µM. 0.056% of 340,000 active;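 active means activation of 40% or more at 20 µM, a change of -40% or lower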
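System: in-house human HKDC1 enzyme, G6PDH and diaphorase coupling enzymes; Quantity: 5 µg/mL HKDC1 final; Buffer or medium: Tris/MgCl2 buffer, pH 8.0; Dosing: single compound dose of 20 µM, 1% DMSO final; Times: 90 min reaction at room temperature, dark; Detection: coupled resazurin-to-resorufin fluorescence, Ex 525/Em 613 nm.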
Numbers without * were called inactive. Only a selection was taken, and hits are over-represented in it overall.

SMILES | HKDC1 act
O=C(/C=C/c1cccs1)Nc1scc(-c2ccccc2)c1C(=O)O | 81
Cc1[nH]n(-c2ccccc2)c(=O)c1/C=N/Nc1nncc(-c2ccccc2)n1 | -47*
CC1=NOC(=O)/C1=C\c1ccc(-c2ccc(Cl)cc2Cl)o1 | 54
CC(=NNC(=S)N1CC2CCC(CC2)C1)c1cnccn1 | -47*
NC1=C(Br)C(=O)c2ncccc2C1=O | 38
CCOC(=O)c1c(C)[nH]c(C2=NNC(=Nc3ccccc3)SC2)c1C | -306*
Cc1cccc(NC2=C/C(=N/S(=O)(=O)c3cccs3)c3ccccc3C2=O)c1 | 53
Clc1ccc(N=c2ssnc2Cl)nc1 | -194*
O=C(c1c[nH]c(C(=O)C(Cl)(Cl)Cl)c1)c1ccccc1F | 37
NC(CSC(c1ccccc1)(c1ccccc1)c1cccc2ccccc12)C(=O)O (centres undefined) | 35
CC(C)(C)c1ccc(-c2csc(NNC3=NCCCCC3)n2)cc1 | -61*
Cc1ccc(C(=O)c2coc3c2C(=O)C(=O)c2ccccc2-3)cc1 | 57
O=C1/C(=C/Nc2cccc([N+](=O)[O-])c2)CCc2ccccc21 | 41
COc1ccc(-c2cc(N)n(CCC#N)n2)c(OC)c1 | 40
CC1C/C(=C/c2ccncc2)C(=O)/C(=C/c2ccncc2)C1 (centres undefined) | 43
c1coc(-c2nc(-c3ccco3)c(-c3ccco3)nc2-c2ccco2)c1 | 68
CCN(CC)c1ccc(NC(=O)c2ccccc2Br)cc1S(=O)(=O)Nc1ccccc1OC | -43*
Cc1cc(O)c(-c2cc(O)c(C)cc2O)cc1O | 45
Nc1nc(Cl)c(N)c(NCC2(CO)CC(CCc3ccccc3)C2)n1 (centres undefined) | 42
CC1(C)CC[C@]2(C(=O)n3ccnc3)CC[C@]3(C)[C@H](C(=O)C=C4[C@@]5(C)C=C(C#N)C(=O)C(C)(C)[C@@H]5CC[C@]43C)[C@@H]2C1 | 48
Cc1cc(C)nc(Nc2n[nH]c(-c3ccc(C(C)(C)C)cc3)n2)n1 | -51*
COCc1cc(C2C(C(=O)c3ccco3)=C(O)C(=O)N2CCOCCO)ccc1O (centres undefined) | 35
Oc1ccc(/C=N/NC(=S)Nc2cccnc2)c(O)c1 | -40*
O=C(N/N=C/c1ccc[nH]1)c1sc2ccccc2c1Cl | -42*
C=CCn1c(SCC(=O)Nc2sc3c(c2C#N)CCC(C)C3)nc2cc(C(=O)O)ccc2c1=O (centres undefined) | 39
O=C1CSC(=S)N1N=Cc1ccccc1O | -42*
N#CC(C#N)=C1SC(=Nc2ccccc2)C(=Nc2ccccc2)N1c1ccccc1 | -86*

Screening data: PubChem, Sanford-Burnham Center for Chemical Genomics
